Screens from PubChem.
TRPC4 PAM – positive allosteric modulators of TRPC4, primary screen, cell-based, mouse TRPC4beta, HEK293 mu-opioid, Fluo-4 calcium; Short transient receptor potential channel 4 (Mus musculus), Q9QUQ5; DAMGO EC20, Fluo-4 Ca2+ flux; active compounds read high; B-score at 10 µM; actives 0.42% (n = 310,000);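 active means B-score of calcium response area above 5 SD of library B-scores, with initial fluorescence ratio within 5 SD of library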;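 further: B-score of integrated fluorescence ratio over time as area under calcium response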
Target sequence (Q9QUQ5 whole entry, looked up): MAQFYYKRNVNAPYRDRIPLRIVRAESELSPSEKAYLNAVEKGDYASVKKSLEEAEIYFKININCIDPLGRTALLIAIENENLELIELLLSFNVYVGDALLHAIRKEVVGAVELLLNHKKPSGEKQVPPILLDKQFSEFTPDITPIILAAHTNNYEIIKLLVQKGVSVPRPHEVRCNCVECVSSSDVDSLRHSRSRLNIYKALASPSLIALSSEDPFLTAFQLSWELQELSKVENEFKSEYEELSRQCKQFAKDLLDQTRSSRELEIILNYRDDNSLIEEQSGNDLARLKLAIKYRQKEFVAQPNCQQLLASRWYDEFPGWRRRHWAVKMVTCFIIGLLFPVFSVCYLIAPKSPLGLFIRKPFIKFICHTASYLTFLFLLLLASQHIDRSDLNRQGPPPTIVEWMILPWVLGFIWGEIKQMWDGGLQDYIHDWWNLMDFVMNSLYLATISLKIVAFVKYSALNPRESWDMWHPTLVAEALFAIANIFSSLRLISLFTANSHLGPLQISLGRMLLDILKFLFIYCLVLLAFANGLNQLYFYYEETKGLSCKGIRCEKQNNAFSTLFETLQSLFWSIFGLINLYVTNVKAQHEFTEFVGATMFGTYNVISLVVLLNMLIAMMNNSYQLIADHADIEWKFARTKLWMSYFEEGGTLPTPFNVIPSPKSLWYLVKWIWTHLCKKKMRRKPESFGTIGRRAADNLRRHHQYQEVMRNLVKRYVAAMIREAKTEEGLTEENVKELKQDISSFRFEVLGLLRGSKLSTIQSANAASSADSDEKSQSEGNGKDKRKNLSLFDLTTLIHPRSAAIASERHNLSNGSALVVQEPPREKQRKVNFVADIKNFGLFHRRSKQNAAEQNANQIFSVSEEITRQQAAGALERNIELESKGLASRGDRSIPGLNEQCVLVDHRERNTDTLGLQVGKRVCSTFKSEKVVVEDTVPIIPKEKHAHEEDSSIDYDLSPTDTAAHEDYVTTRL
TRPC6 activator – mouse TRPC6 channel activators, primary screen, cell-based, HEK293, membrane potential dye; HEK293-TRPC6 membrane potential dye fluorescence; active compounds read high; B-score at 10 µM; actives 0.13% (n = 310,000);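 active means B-score of the integrated fluorescence ratio above library mean plus 3 SD, and starting fluorescence ratio within library mean plus 5 SD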;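 further: higher score means more depolarization so channel activation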
TRPC6 inh – mouse TRPC6 channel inhibitors, primary screen, cell-based, HEK293, membrane potential dye; Short transient receptor potential channel 6 (Mus musculus), Q61143; ACh-evoked depolarization; active compounds read low; B-score at 10 µM; actives 1.1% (n = 310,000);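 active means B-score under library mean minus 3 SD, initial fluorescence not abnormally high, positive integrated signal ratio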;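 further: B-score derived from integrated fluorescence ratio over the kinetic read; more negative B-score means stronger inhibition of depolarization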
TRPC4 act – activators of mouse TRPC4 channel, primary screen, Fluo4 calcium, HEK293 TRPC4beta/mu-opioid cells | Short transient receptor potential channel 4 (Mus musculus), Q9QUQ5 | B-score at 10 µM | Fluo4 calcium fluorescence; active compounds read high | actives 0.49% (n = 310,000);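 active means B-score above 5 SD of library B-scores, and initial fluorescence ratio not above library mean plus 5 SD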;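 further: positive B-score marks a calcium rise read as TRPC4 activation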
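Assay system: HEK293 stable line with TRPC4beta plus mu-opioid receptor; schedule: 45 min room-temperature Fluo4 loading, 110 s read; technique: kinetic Fluo4 calcium fluorescence; evaluation: integrated baseline-normalised fluorescence ratio, converted to per-well B score; controls: buffer (low) and maximal DAMGO (high)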
TRPC4 block – inhibitors of mouse TRPC4 channel, primary screen, Fluo4 calcium, HEK293 TRPC4beta/mu-opioid cells; Short transient receptor potential channel 4 (Mus musculus), Q9QUQ5; DAMGO-evoked Fluo4 calcium flux; active compounds read low; B-score at 10 µM; actives 0.39% (n = 300,000); AID 2247, 2010;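 active means B-score over 3 SD under the library average, no early fluorescence shift, positive overall ratio signal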
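test system = HEK293 cells with stable TRPC4beta plus mu-opioid receptor expression | detection = Fluo4 Ca2+ flux fluorescence | read-out = integrated fluorescence ratio relative to baseline, converted to per-well B score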
TRPC4 sel inh 2 – second selectivity test of TRPC6 inhibitors: effect on mouse TRPC4 | shares compounds with TRPC6 inh | HEK293 TRPC4/MOR, membrane potential dye fluorescence; channel activated by saturating DAMGO dose | inhibition, % at 10 µM | actives 42% (n = 920) | AID 2776;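 active means compounds whose fluorescence signal differed from control wells by over 3 SD, either direction, in both duplicate plates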
TRPC4 spec – mouse TRPC4 modulation by TRPC6 hits, confirmation, selectivity assay for TRPC6 inhibitor project, cell-based, HEK293 TRPC4/mu-opioid, membrane potential dye; shares compounds with TRPC6 inh; membrane potential fluorescence; activity change, negative = inhibition, % at 10 µM; actives 61% (n = 920);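 active means rise or fall in signal beyond 3 SD of buffer-only wells in both replicate plates, either sign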;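 further: integrated kinetic ratio of fluorescence range over baseline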
HEK293 MPD ctr 2-1 – nonspecific membrane potential effects, parental HEK293, confirmation, counter-screen for TRPC6 inhibitor project, cell-based, second counter screen; parental HEK293 membrane potential dye fluorescence; maximal acetylcholine challenge after compound addition; signal change vs control, % at 10 µM; AID 2779, 2010; shares compounds with TRPC6 inh; actives 31% (n = 920);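 active means membrane potential signal moving either way by over 3 SD of the maximum-effect control, in both duplicate plates, meaning non-specific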
HEK293 MPD ctr-1 – membrane potential modulation in parental HEK293, confirmation, counter-screen for TRPC6 inhibitor project, cell-based; shares compounds with TRPC6 inh; parental HEK293 membrane potential dye fluorescence; membrane potential signal change, % at 10 µM; actives 60% (n = 920); AID 2780, 2010;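 active means membrane potential signal shifting up or down by more than 3 SD of buffer-only wells, on both duplicate plates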
HEK293 MPD ctr-2 – parental HEK293 membrane potential modulation, confirmation, counter-screen for TRPC6 modulator project, cell-based; shares compounds with TRPC6 inh; membrane potential dye fluorescence; membrane potential signal change, % at 10 µM; actives 51% (n = 2,400); AID 488924, 2010;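 active means membrane potential signal moves up or down beyond 5 SD from buffer-only wells, on both duplicate plates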
HEK293 MPD ctr 2-2 – second counter-screen for TRPC6 modulators: effect in parental HEK293 cells. membrane potential dye fluorescence; after compound, maximal acetylcholine stimulation. actives 14% (n = 2,400). shares compounds with TRPC6 inh. inhibition, % at 10 µM;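 active means membrane potential signal drops by more than 5 SD from the mean control signal, in both duplicate plates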;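 further: plate controls were acetylcholine ECmax control wells for no effect and buffer only wells for full effect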
TRPC4/MOR mod – TRPC4 modulation by TRPC6 hit compounds, confirmation, selectivity assay for TRPC6 modulator project, cell-based, HEK293 TRPC4/mu-opioid, membrane potential dye, mouse; shares compounds with TRPC6 inh; membrane potential fluorescence; percent change from control (negative = decrease, positive = increase), % at 10 µM; actives 69% (n = 2,400); AID 488927, 2010;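 active means membrane potential signal moved up or down beyond 5 SD of buffer control wells, in both duplicate plates, actives on both sides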;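 further: plate controls were assay buffer wells for no effect and DAMGO maximal-effect wells for full effect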
TRPC4/MOR inh 2 – second selectivity test of TRPC6 modulators against mouse TRPC4 | HEK293 TRPC4/mu-opioid, membrane potential dye fluorescence; stimulated with maximal-effect DAMGO | inhibition, % at 10 µM | actives 55% (n = 2,400) | shares compounds with TRPC6 inh;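 active means drop in membrane potential signal beyond 5 SD of the control wells in both duplicate plates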;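 further: TRPC4 counter screen for TRPC6 hits run under conditions tuned for TRPC6 not TRPC4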
TRPC6 block conf – mouse TRPC6 channel inhibitors, confirmation, HEK293 cells, membrane potential dye, duplicate | shares compounds with TRPC6 inh | ACh-evoked depolarization | inhibition, % at 10 µM | actives 43% (n = 3,300) | AID 488960, 2010;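 active means fluorescence ratio falls more than 5 SD below the full-stimulation control mean, in both duplicate runs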;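 further: integrated fluorescence ratio of peak minus minimum over baseline after agonist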
TRPC6 act conf – mouse TRPC6 channel activators, confirmation, HEK293 cells, membrane potential dye, duplicate | shares compounds with TRPC6 inh | HEK293-TRPC6 membrane potential dye fluorescence, FDSS | activation, % at 10 µM | actives 11% (n = 2,800) | AID 488961, 2010;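 active means ratio signal rise beyond 5 SD above unstimulated control wells' mean, seen in both duplicate runs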;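 further: plate controls were buffer EC0 wells for no effect and acetylcholine ECmax response for full effect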
The depositor's hits bear a star; i = inactive; x = no result shown. Sampled rows, rich in hits. Any-hit rate of the full collection: about 2.3%.

SMILES | TRPC4 PAM | TRPC6 activator | TRPC6 inh | TRPC4 act | TRPC4 block | HEK293 MPD ctr-2 | HEK293 MPD ctr 2-2 | TRPC4/MOR mod | TRPC4/MOR inh 2 | TRPC6 block conf | TRPC6 act conf | others
CN1CCN(CC(=O)Nc2cc(N(C)C)nc3ccccc23)CC1 | i | i | -6.8* | i | i | -154%* | i | -26%* | 44%* | i | i
CCCCc1nc2cc(C(=O)N3CCCC(OCCC)C3)ccc2o1 (stereo not drawn) | i | i | i | i | i | x | x | x | x | x | x
O=C(Nc1ccc2oc(=O)ccc2c1)c1cccnc1 | i | i | -6.3* | i | i | -180%* | i | -31%* | i | i | i
CCn1nccc1C(=O)Nc1ccc(C)c(C)c1 | i | i | i | i | i | x | x | x | x | x | x
O=C(CS(=O)(=O)c1ccccc1)Nc1ccc(N2CCOCC2)cc1 | i | i | i | i | i | x | x | x | x | x | x
CN(Cc1ccc(OC(F)F)cc1)C(=O)c1ccccc1Sc1ccccc1C#N | i | i | i | i | i | x | x | x | x | x | x
N#Cc1c(NC(=O)C2CC=CCC2C(=O)O)sc2c1CCCCCC2 (stereo not drawn) | i | i | i | i | i | x | x | x | x | x | x
CC/C(CC(C)(C)c1ccccc1)=N\O | i | i | i | i | i | x | x | x | x | x | x
CC(C)(C)c1ccc(C(=O)NCc2nnc(SCC(=O)NCC3CCCO3)o2)cc1 (stereo not drawn) | i | i | i | i | i | x | x | x | x | x | x
CCOC(=O)c1c(-c2ccc(C)cc2)csc1NC(=O)C1CC=CCC1C(=O)O (stereo not drawn) | i | i | i | i | i | x | x | x | x | x | x
Cc1ccc(OC(=O)CCC(=O)Nc2ccc(S(=O)(=O)Nc3cc(C)on3)cc2)cc1 | i | i | i | i | i | x | x | x | x | x | x
CCN(CC)CCOC(=O)C1(C2CCCCC2)CCCCC1 | i | i | -6.2* | i | i | 182%* | 77%* | 40%* | i | 76%* | x
Cc1ccc(C)c(N2CCN(C(=O)c3ccc(NS(=O)(=O)c4c(C)noc4C)cc3)CC2)c1 | i | i | -6.5* | i | i | i | i | -15%* | 50%* | 74%* | i
Cn1c(C(=O)NCCN2CCOCC2)cc2c(=O)n3ccccc3nc21 | i | i | i | i | i | x | x | x | x | x | x
N=c1c(-c2nc3ccccc3[nH]2)cc(C(=O)c2cccs2)nn1-c1ccccc1 | i | i | -7.7* | i | i | x | x | x | x | 68%* | i | TRPC4 sel inh 2=58%*;TRPC4 spec=-14%*;HEK293 MPD ctr 2-1=i;HEK293 MPD ctr-1=-179%*
CCN(CC)S(=O)(=O)c1ccc2c(c1)c(=O)c(C(=O)NCCN(C)CCc1ccccc1)cn2C | i | i | -5.4* | i | i | -64%* | i | -17%* | 63%* | i | i
CC(C)c1ccc(N2C(=O)CC(Sc3nc4ccccc4o3)C2=O)cc1 (stereo not drawn) | i | i | -7.4* | i | i | x | x | x | x | i | i | TRPC4 sel inh 2=i;TRPC4 spec=i;HEK293 MPD ctr 2-1=i;HEK293 MPD ctr-1=i
COCCNC(=O)C(c1ccc(C)o1)N(C(=O)C(=O)NC1CCCCC1)c1ccc(F)cc1 (stereo not drawn) | i | i | i | i | i | x | x | x | x | x | x
Cc1ccc2cc(/C=N/Nc3nc4ccccc4[nH]3)c(Cl)nc2c1 | i | i | i | i | i | x | x | x | x | x | x
O=C(CN1C(=O)c2ccc(Br)cc2C1=O)NCC1CCCO1 (stereo not drawn) | i | i | -8.9* | i | i | i | i | i | i | 82%* | x
COc1ccc(Nc2c3c(nc4ccccc24)CCC3)cc1 | i | i | -5.2* | i | -7* | 157%* | i | 24%* | 36%* | i | x
Cc1cccc(-c2nnc(SCC(=O)C(C)(C)C)n2C)c1 | i | i | i | i | i | x | x | x | x | x | x
CCCc1ccc(NC(=O)C2CCCN(c3cnccn3)C2)cc1 (stereo not drawn) | i | i | i | i | i | x | x | x | x | x | x
